# According to ChEMBL document CHEMBL3046847, “Synthesis and in vitro antiproliferative activity of novel 12(H)-quino[3,4-b][1,4]benzothiazine derivatives” (Med Chem Res, 2013):
# What was measured:
# SNB-19 = test: Cytotoxicity against Homo sapiens (human) SNB19 cells assessed as cell viability after 72 hr by WST-1 assay; type: functional, cell-based
# In short: (§1)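 Cells grown in D-MEM with 12 % FCS, streptomycin and penicillin at 37 °C, 5 % CO2, seeded at 1×10^4 cells/well. Exposed to compounds at 0–100 μg/ml for 72 h, then incubated with WST-1 for 2 h. Absorbance was read at 450 nm against a background control. Values are means of at least two independent experiments run in triplicate.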
# C32 = test: Cytotoxicity against Homo sapiens (human) C32 cells assessed as cell viability after 72 hr by WST-1 assay; type: functional, cell-based; in short: as §1
# [1] = Homo sapiens, C32, 72 h, read-out: IC50
# [2] = Homo sapiens, SNB-19, 72 h, read-out: IC50
Compound,IC50 (SNB-19; snb-19),IC50 (C32; [1]) [µg/mL],IC50 (SNB-19; [2]) [µg/mL],IC50 (C32; c32)
Clc1ccc2c(c1)Sc1cnc3ccccc3c1N2,Not Active,7.8,–,–
c1cnc2c(c1)N(CCN1CCCCC1)c1c(cnc3ccccc13)S2,–,7.9,7.3,–
CN(C)CCCN1c2cccnc2Sc2cnc3ccccc3c21,–,6.5,8.2,–
c1ccc2c(c1)Sc1cnc3ccccc3c1N2CCN1CCCCC1,–,5.6,6.7,–
Fc1ccc2c(c1)Sc1cnc3ccccc3c1N2CCN1CCCCC1,–,7,12.4,–
Cc1ccc2c(c1)Sc1cnc3ccccc3c1N2CCN1CCCCC1,–,6.9,6.6,–
Cc1cccc2c1Nc1c(cnc3ccccc13)S2,Not Active,–,–,Not Active
c1cnc2c(c1)Nc1c(cnc3ccccc13)S2,–,8.7,10.2,–
Cc1ccc2c(c1)Sc1cnc3ccccc3c1N2,Not Active,8.7,–,–
Brc1ccc2c(c1)Sc1cnc3ccccc3c1N2,Not Active,8.6,–,–
Fc1ccc2c(c1)Sc1cnc3ccccc3c1N2,Not Active,9.4,–,–
c1ccc2c(c1)Nc1c(cnc3ccccc13)S2,–,8.9,9.6,–
